Sampled rows, rich in hits. Any-hit rate of the full collection: about 3.4%.
APOBEC3A inh – inhibitors of human APOBEC3A DNA deaminase; P31941; recombinant A3A, FAM/TAMRA ssDNA deamination fluorescence; inhibition, % at 20 µM; 0.41% of 330,000 active;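 active = at least 40% inhibition at 20 µM here, with at most 30% in a related deaminase screen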;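 note: plate controls were A3A with DMSO for no effect and wells lacking A3A enzyme for full effect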
Target sequence (P31941 whole entry, looked up): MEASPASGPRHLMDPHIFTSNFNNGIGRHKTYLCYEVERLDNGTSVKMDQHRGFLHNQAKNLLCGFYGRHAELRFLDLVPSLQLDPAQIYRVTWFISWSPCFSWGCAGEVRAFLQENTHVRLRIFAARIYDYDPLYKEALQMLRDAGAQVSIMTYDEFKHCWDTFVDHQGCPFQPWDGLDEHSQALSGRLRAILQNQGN
PolyA inhibitor – blocks polyadenylation in yeast reporter cells | S. cerevisiae SKY197-pL101 polyadenylation reporter, beta-gal luminescence; efflux-impaired pdr1/pdr3 knockout yeast; score 100 = 6 SD above DMSO | activity score, % at 12 µM | 0.02% of 300,000 active | AID 1875;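 active = lowest replicate activity score at least 50, where 100 means six control SD above control mean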;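 note: yeast exposed to compound for 9 h at 30 °C; higher score means more reporter readthrough which indicates perturbed polyadenylation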
UCH37 DUB inh – inhibitors of human deubiquitinating enzyme UCH37 | Q9Y5K5 | purified proteasome/UCH37, Ub-AMC cleavage fluorescence | inhibition, % (test concentration not listed) | 0.33% of 330,000 active | AID 588478;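 active = mean inhibition over replicate wells above about 20%, limit read from the data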;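 note: 0% = compound-free wells with enzyme and 100% = wells lacking proteasome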
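Material: human UCH37 enzyme supplied as purified proteasome complex. Measure: % inhibition of Ub-AMC cleavage fluorescence. Medium: pH 7.4 Tris-HCl (50 mM) with ovalbumin, ATP-MgCl2, DTT. Times: 30 min preincubation with enzyme, 25 min cleavage at room temperature. Detection: AMC fluorescence intensity at 355/460 nm.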
APOBEC3G inh – inhibitors of human APOBEC3G DNA deaminase | inhibition, % at 20 µM | AID 493012 | 0.28% of 330,000 active | recombinant A3G, ssDNA deamination FAM/TAMRA fluorescence | Q9HC16;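 active = inhibition of at least 40% at 20 µM, with no more than 30% in the related APOBEC3A deaminase screen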;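 note: plate controls were DMSO wells with A3G for no effect and wells lacking A3G enzyme for full effect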
AHR activator – activates the human aryl hydrocarbon receptor. P35869. AID 2796. 2.5% of 320,000 active. activation, % at 5 µM. AHR-responsive luciferase reporter cells, luminescence; in the data active = activation above about 47%;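 note: 0% = vehicle wells and 100% = reference agonist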
Arr AP2 block – inhibitors of human beta-arrestin and AP2 interaction; FITC-arrestin peptide / GST-AP2 beads, flow cytometry; AP2 beta2 appendage carries R879A mutation; inhibition, % at 10 µM; 0.31% of 340,000 active; AID 504490;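 active = inhibition above a set limit, near 3 SD of compounds lacking own fluorescence, cut at about 54% in these data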;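 note: plate controls were DMSO wells for no effect and 5 µM unlabelled arrestin peptide for full effect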
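System: GST-tagged AP2 beta2-adaptin appendage (R879A) on 4 µm glutathione beads / Reagent: FITC-arrestin peptide, 50 nM / Detection: HyperCyt-sampled flow cytometry, FL1 channel, ex 488/em 535 nm / Timing: 12 min plus 1 h, RT / Buffer or medium: PBS plus Tween 20 (0.05%) and BSA (0.1%)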
* = called active by the depositor; ? = inconclusive; . = no result shown.

SMILES	APOBEC3A inh	PolyA inhibitor	UCH37 DUB inh	APOBEC3G inh	AHR activator	Arr AP2 block
CC(C)(C)c1ccc(-c2n[nH]c(=S)n2N=Cc2ccncc2)cc1	.	.	3	.	.	.
Cc1cc(C)n2nc(N)c(N=Nc3ccccc3)c2n1	1	-9	12	-1	60*	-14
COc1cc(C=NN2C(C)CCCC2C)cc(Br)c1O (configuration not stated)	.	.	8	.	.	.
CCOc1cccc(-c2c(C(=O)N/N=C(\C)c3cccnc3)nnn2-c2nonc2N)c1	-3	3	.	-7	60*	39
CC(=NNC(=O)CC1N=C(Cc2ccccc2)NNC1=O)c1ccc(Br)cc1 (configuration not stated)	.	.	5	.	.	.
COc1ccc(N=C(NN)c2ccc3ccccc3n2)cc1	3	-18	1	4	71*	-18
COC(=O)CCc1c(C)c(C(=O)c2ccc(F)cc2)c2ccccn12	-2	-24	0	-6	4	-3
c1ccc(-c2noc(-c3cccc4ccccc34)n2)cc1	-4	-10	-4	-6	51*	1
S=C(NCc1ccccc1)Nc1ccc(Oc2ccccc2)cc1	-11	-6	1	-5	74*	47
CCCCn1c(N)c(N(CCOC)C(=O)COC(=O)COc2cc(C)ccc2Cl)c(=O)[nH]c1=O	25	17	5	1	-3	-7
Cc1ccc(C(=O)c2c3ccccc3[n+]([O-])n2CCC(=O)O)cc1	0	.	1	0	15	2
C=C(C)C1CCC(C)=C1CC(C)(C)/C=N\n1cnnc1 (configuration not stated)	-4	-13	.	-7	2	5
O=C(Nc1nc2c(F)c(F)c(F)cc2s1)c1ccco1	1	-1	4	-2	2	-3
Cc1cc(C)c2c(N)c(-c3nc4ccccc4[nH]3)sc2n1	-2	10	-2	-4	55*	-9
CCN(CC)C(=O)c1cc(-c2ccccc2OC)on1	1	-19	-1	0	48*	-6
CC(C)c1ccc2oc(-c3cc(N)ccc3O)nc2c1	2	0	4	1	70*	37
CCn1c(C)csc1=NC(=S)Nc1ccccc1C	.	.	7	.	.	.
CCc1ccccc1Nc1nc(-c2cccnc2)cs1	-3	-2	2	-3	7	11
C=CCn1c(=O)[nH]c2nc3cc(N=CN(C)C)c(C)cc3nc2c1=O	-3	-15	-3	-9	68*	-13
Cc1c(C(=O)OCC(=O)Nc2ccc(N3CCOCC3)cc2)oc2ccccc12	4	-8	0	-2	3	-16
COc1ccc(S(=O)(=O)NN=Cc2ccc3c(c2)OCO3)cc1	.	.	5	.	.	.
COc1ccc(/C=C/C(=O)Nc2cc(C)on2)cc1	1	?	1	0	23	9
CC(=O)N1CCN(c2ccccc2NC(=O)c2ccc(C#N)cc2F)CC1	-2	17	2	-7	71*	-12
Cc1cc(C)c(S(=O)(=O)Nc2cc(SCC(=O)O)c(O)c3ccccc23)cc1C	.	7	9	.	61*	.
COc1cc(C(=O)NNc2nc3cc4c(cc3s2)OCO4)cc(OC)c1OC	4	2	2	0	10	6
SMILES	APOBEC3A inh	PolyA inhibitor	UCH37 DUB inh	APOBEC3G inh	AHR activator	Arr AP2 block
COc1ccc(N(CC(=O)Nc2ccc3c(c2)OCCO3)S(=O)(=O)c2c(C)nn(C)c2C)cc1	-4	9	3	-10	2	8
O=C(Nc1ccc2c(c1)OCO2)c1ccc(=O)[nH]n1	3	6	0	-2	78*	25
CCOC(=O)COc1ccccc1C=NO	.	.	3	.	.	.
O=C(CSc1nnc(SCc2ccc(Cl)cc2)s1)NN=Cc1c(Cl)cccc1Cl	.	.	1	.	.	.
COc1ccc(OCc2cc(C(=O)N3CCCC(O)C3)no2)c2ccccc12 (configuration not stated)	-3	-1	13	0	52*	6
Cc1nn(-c2ccccc2)c(Cl)c1C=NNC(=O)c1ccc(NS(=O)(=O)c2cccs2)cc1	.	.	1	.	.	.
Cc1cc(C)nc(N/N=C/c2cn[nH]c2-c2ccccc2)n1	-3	4	.	-11	67*	2
COc1ccccc1/C=C/C=Nn1c(COc2ccccc2)n[nH]c1=S	.	.	0	.	.	.
c1ccc(Nc2ccc3c4c(cccc24)CC3)cc1	-4	-32	-163	-8	6	-2
